Assay outcomes from PubChem BioAssay.
This is a sample that favours compounds with a hit; in the whole collection about 4.9% have one here.
STAT1 act-1: increases IFN-gamma driven STAT1 reporter signal | NIH 3T3 STAT1-luciferase reporter, luminescence; 100% = IFN-gamma alone, no compound | 200,000 compounds, 2.6% hits | activation (% of control), % at 5.5 µM;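 active = activation above the screen-wide mean activation plus 3 SD, cut at about 130% in these data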
STAT3 blocker: STAT3 signaling inhibition | inhibition, % at 5.5 µM | U3A cells, IL-6 STAT3-luciferase reporter, luminescence; host cell line lacks STAT1 | 190,000 compounds, 0.89% hits;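 active = inhibition above the mean inhibition across all screened compounds plus 3 SD, cut at about 44% in these data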
NF-kB neuron act: compounds increasing NF-kB expression in human neuronal cells; 190,000 compounds, 1.6% hits; NF-kB reporter expression; stronger effect = higher value; AID 1239; fold change at 12.5 µM; in the data active = fold change above about 3.3
STAT1 inh-1: reduces IFN-gamma driven STAT1 reporter signal. 200,000 compounds, 0.35% hits. NIH 3T3 STAT1-luciferase reporter, luminescence. inhibition, % at 5.5 µM. AID 920;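 active = inhibition above a set limit, the mean inhibition across all tested compounds plus 3 SD, cut at about 34% in these data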
STAT3 act-1: activators of IL-6 induced STAT3 signaling; U3A cells, IL-6 STAT3-luciferase reporter, luminescence; 100% = signal with IL-6 EC80 alone; activation (% of control), % at 5.6 µM; 190,000 compounds, 0.91% hits;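 active = activation above the screen-wide mean of compound activation plus 3 SD, cut at about 130% in these data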
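system = STAT3-luciferase reporter U3A cells | reagent = IL-6 stimulus at 33 ng/mL final | timing = 1 h compound pre-exposure, 6 h IL-6 stimulation, 37 °C | measured by = luminescence | evaluation = % activation versus median of IL-6-stimulated wells | control set = IL-6-only wells as 100% reference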
APP 5'UTR act: APP 5'UTR luciferase reporter activation; activation, % at 2 µM; 190,000 compounds, 1% hits; SH-SY5Y APP 5'UTR luciferase reporter, luminescence; zero percent = DMSO vehicle wells;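 active = activation above a set limit, based on mean plus 3 SD of controls, cut at about 140% in these data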
STAT3 act-2: STAT3 activation, confirmation assay | shares compounds with STAT3 act-1 | U3A STAT3-luciferase reporter, IL-6 potentiation, luminescence; U3A cells lack STAT1; 100 means same as IL-6 alone | potentiation (% of control), % at 5.7 µM | 1,200 compounds, 64% hits;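 active = percent activation of the STAT3 luciferase reporter above a set limit taken from the earlier primary screen, cut at about 130% in these data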
NFkB act STAT3ct: counter-screen for STAT3 activators: NF-kappaB activation. shares compounds with STAT3 act-1. human cells, NF-kappaB reporter activation. activation (% of control), % at 5.7 µM. 1,200 compounds, 11% hits. AID 1309; in the data active = activation above about 120%;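 note: reporter induced by TNF-alpha stimulation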
STAT1 act-2: counter-screen for STAT3 activators: STAT1 activation; shares compounds with STAT3 act-1; NIH 3T3 STAT1-luciferase reporter, IFN-gamma, luminescence; activation (% of control), % at 5.7 µM; 1,200 compounds, 13% hits;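 active = activation above the solvent-only control well mean plus 3 SD, set per screening run, cut at about 120% in these data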
STAT1 inh-2: confirmation of STAT1 signaling inhibitors. shares compounds with STAT1 inh-1. NIH 3T3 STAT1-luciferase reporter, IFN-gamma, luminescence. inhibition, % at 5.5 µM. 200 compounds, 55% hits. AID 1263;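 active = triplicate mean inhibition exceeding the hit cutoff computed for the primary STAT1 screen, cut at about 35% in these data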
NFkB inh STAT1ct: NF-kappaB inhibition in STAT1 inhibitor counter-screen | 200 compounds, 30% hits | HEK293T NF-kB luciferase reporter, TNF-alpha induced, luminescence | shares compounds with STAT1 inh-1 | inhibition, % at 5.7 µM | AID 1303;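 active = inhibition above the mean of solvent-only control wells plus 3 SD of those wells, cut at about 15% in these data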
STAT3 inh 2: counter-screen for STAT1 inhibitors: STAT3 inhibition. shares compounds with STAT1 inh-1. U3A cells, IL-6 STAT3 luciferase reporter, luminescence; cells lacking STAT1. inhibition, % at 5.7 µM. 200 compounds, 20% hits. AID 1310;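 active = inhibition above the mean of solvent-only control wells plus 3 SD, set per campaign, cut at about 25% in these data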
STAT1 act conf: confirmation of STAT1 signaling activators; activation (% of control), % at 5.7 µM; shares compounds with STAT1 act-1; NIH 3T3 STAT1-luciferase reporter, IFN-gamma potentiation, luminescence; 100% = IFN-gamma EC80 alone, no compound; 1,200 compounds, 97% hits;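 active = activation above a set limit carried over from the earlier primary STAT1 screen, cut at about 140% in these data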
NFkB act STAT1ct: NF-kappaB activation in STAT1 activator counter-screen | shares compounds with STAT1 act-1 | HEK293T NF-kB luciferase reporter, TNF-alpha stimulated, luminescence; 100% = TNF-alpha with vehicle only | activation (% of control), % at 5.7 µM | 1,200 compounds, 43% hits | AID 1306;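 active = activation above the mean of solvent-only control wells plus 3 SD, set per campaign, cut at about 130% in these data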;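 note: TNF-alpha given at a submaximal dose yielding about 80% of full reporter signal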
STAT3 act 2: counter-screen for STAT1 activators: human STAT3 activation | U3A cells STAT3-luciferase reporter, IL-6, luminescence; cells lack STAT1; 100 = IL-6 alone, no compound effect | 1,200 compounds, 46% hits | shares compounds with STAT1 act-1 | activation (% of control), % at 5.7 µM;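 active = activation above the solvent-only control well mean plus 3 SD, set per plate batch, cut at about 110% in these data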;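 note: higher means more STAT3 reporter activation so hits are non-selective activators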
Of the large screens only hits and unclear results are named; the others gave an inactive call (follow-up assays come after a bar, where shown).

CCCC/C(=N\O)c1c[nH]c2ccccc12	STAT3 act-1 141 | STAT3 act-2 155 | NFkB act STAT3ct inactive | STAT1 act-2 inactive
Cc1ccccc1-n1c(-c2ccco2)nc2ccccc2c1=O	none
CCc1ccc(-c2nn(Cc3ccccc3)cc2C=O)cc1	STAT1 act-1 170, NF-kB neuron act 4.1 | STAT1 act conf 158 | NFkB act STAT1ct inactive | STAT3 act 2 121
CSc1ccc(C(=O)C2CCCN(Cc3cc4ccccc4[nH]3)C2)cc1 (stereo unspecified)	STAT3 act-1 141 | STAT3 act-2 149 | NFkB act STAT3ct inactive | STAT1 act-2 inactive
O=C(Nc1ccc(F)cc1)N1CC2CC(C1)c1cccc(=O)n1C2 (stereo unspecified)	none
Cc1ncc(CN2CCCC(C(=O)c3sccc3C)C2)s1 (stereo unspecified)	none
CC(=O)Nc1ccccc1C(=O)OCc1cccc(F)c1	STAT1 act-1 184 | STAT1 act conf 182 | NFkB act STAT1ct inactive | STAT3 act 2 inactive
COc1ccc(/C=C2/C(=O)NC(=O)N(Cc3ccco3)C2=O)cc1	none
O=C(O)c1cn(Cc2ccccc2)nc1-c1ccccc1	none
CN1C(=O)/C(=C/c2ccc(N3CCCCCC3)o2)C(=O)NC1=S	STAT1 act-1 166 | STAT1 act conf 213 | NFkB act STAT1ct 148 | STAT3 act 2 126
CC(C)C(=O)NC(Oc1ccccc1Cl)C(Cl)(Cl)Cl (stereo unspecified)	none
Cn1cccc1/C=C1\C(=O)NC(=O)N(Cc2ccco2)C1=O	STAT3 act-1 146 | STAT3 act-2 inactive | NFkB act STAT3ct inactive | STAT1 act-2 inactive
O=C(Nc1ccc(OC(=O)N2CCCC2)cc1)N1CCOCC1	none
CC1COC2N=C(N[N+](=O)[O-])NC2O1 (stereo unspecified)	none
CCCCn1c(=O)c(C(=O)Nc2ccccc2)c(O)c2ccccc21	STAT3 act-1 154 | STAT3 act-2 161 | NFkB act STAT3ct inactive | STAT1 act-2 inactive
CCP(=S)(CC)c1ccc(N(C)C)cc1	none
CC1(C)CC(=O)C(C=NCCN2CCN(C(=O)Cc3ccc(F)cc3)CC2)=C(O)C1	STAT1 inh-1 34 | STAT1 inh-2 inactive | NFkB inh STAT1ct inactive | STAT3 inh 2 inactive
O=C(Nc1ccc(OC(=O)N2CCCCC2)cc1)N1CCOCC1	STAT1 inh-1 36 | STAT1 inh-2 inactive | NFkB inh STAT1ct inactive | STAT3 inh 2 inactive
CCCCn1c(=O)c(C(=O)Nc2ccccc2S(N)(=O)=O)c(O)c2ccccc21	none
